# Measurements as given in PMC2735501 (Journal of medicinal chemistry, 2009).
# Columns and labels:
# [1] = tested on: cytokine production by OVA stimulated splenocytes; experiment: Mouse splenocyte cytokine assay; type: cell-based; settings: for inhibiting TH2 cytokine production compared with dexamethasone (in words): IL-5, IL-13, 10 nM (Figure 9)
# Procedure, shortened: (§1)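 Female Balb-C mice (6–8 weeks) were immunized s.c. weekly for four weeks with 25 µg OVA adsorbed to 1 mg alum in 200 µl PBS. Splenocytes were strained and resuspended at 1.3×10^6 cells/mL in RPMI-1640, then given test material in DMSO plus OVA. Replicate control wells held DMSO or DMSO+OVA. Supernatant cytokines were read by sandwich ELISA at 450 nm against standards in each replicate assay. Viability was checked by trypan blue count.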
# IL-5 production = IL-5 production by OVA stimulated mouse splenocytes; type: cell-based; settings: pure compounds or fractions
# Procedure, shortened: as §1
smiles,measurement,setting,value
CCCCCC[C@H]1C(=O)O[C@H](C)[C@H](NC(=O)c2cccc(NC=O)c2O)C(=O)O[C@@H](C)[C@@H]1OC(=O)c1ccccc1 [compound 7],inhibiting TH2 cytokine production compared with dexamethasone (in words),[1],as effective as dexamethasone
C[C@@H]1OC(=O)[C@@H](NC(=O)c2cccc(NC=O)c2O)[C@@H](C)OC(=O)[C@H](Cc2ccccc2)[C@H]1O [compound 10],suppression of IL-5 production (in words),IL-5 production,low micromolar
same,suppression of cytokine production by OVA stimulated splenocytes (in words),[1],low micromolar
CC(C)C(=O)O[C@H]1[C@H](C)OC(=O)[C@@H](NC(=O)c2cccc(NC=O)c2O)[C@@H](C)OC(=O)[C@@H]1Cc1ccccc1 [compound 2],inhibiting TH2 cytokine production compared with dexamethasone (in words),[1],as effective as dexamethasone
